Reference: ChEMBL document CHEMBL3271971, “Antineoplastic and biochemical properties of arylsulfonylhydrazones of 2-formylpyridine N-oxide” (J Med Chem, 1976)

How the values were obtained:
[1] = Antineoplastic activity against mouse S180A cells allografted in CD-1 mouse assessed as average survival at maximum effective dose administered qd for 6 days relative to control; type: functional
Outline: (§1)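 Sarcoma 180 ascites cells were transplanted from a donor mouse bearing a 7-day tumour. Each agent was tested at 10–60 mg/kg/day, once daily for six consecutive days, starting 24 h after transplantation, in groups of 5–10 mice. Pooled untreated controls totalled 40 mice. Mice surviving beyond 50 days were counted as 50-day survivors, and body-weight change over therapy served as the toxicity index.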

[2] = Antineoplastic activity against mouse S180A cells allografted in CD-1 mouse assessed as average survival at maximum effective dose administered qd for 6 days (reference value: 12.5 +/- 0.3 days); type: functional; outline: as §1
[3] = tested on: Mus musculus; experiment: Toxicity in CD-1 mouse allografted with mouse S180A cells assessed as change in body weight at maximum effective dose administered qd for 6 days (reference value: 23.2%); type: organism-based; settings: 144 h
[4] = Antineoplastic activity against mouse S180A cells allografted in CD-1 mouse assessed as maximum dose required for increase in mouse survival administered qd for 6 days; type: functional
[5] = Antineoplastic activity against mouse S180A cells allografted in CD-1 mouse assessed as mouse survival at maximum effective dose administered qd for 6 days measured for 50 days relative to control; type: functional; outline: as §1

SMILES	T/C [1]	Survival [2]	Activity [3]	Activity [4]	Survival [5]
CS(=O)(=O)N/N=C/c1ccncc1	107%	13.4 days	18.6%	20 mg/kg	0%
Cc1ccc(S(=O)(=O)N/N=C/c2cccnc2)cc1	106%	13.2 days	12.6%	60 mg/kg	0%
Cc1ccc(S(=O)(=O)N/N=C/c2cc[n+]([O-])cc2)cc1	123%	15.4 days	17.7%	60 mg/kg	0%
Cc1ccc(C(=O)N/N=C/c2cccc[n+]2[O-])cc1	90%	11.2 days	10.2%	60 mg/kg	0%
O=S(=O)(N/N=C/c1c2ccccc2cc[n+]1[O-])c1ccccc1	107%	13.4 days	1.6%	10 mg/kg	0%
Cc1ccc(S(=O)(=O)N/N=C/c2ccncc2)cc1	226%	28.2 days	-0.9%	60 mg/kg	10%
CS(=O)(=O)N/N=C/c1cccc[n+]1[O-]	123%	15.4 days	20%	60 mg/kg	0%
Cc1ccc(S(=O)(=O)N/N=C/c2ccccn2)cc1	123%	15.4 days	20.1%	10 mg/kg	0%
Cc1ccc(S(=O)(=O)N/N=C/c2ccc[n+]([O-])c2)cc1	109%	13.6 days	0%	60 mg/kg	0%
Cc1ccc(S(=O)(=O)N/N=C/c2ccccc2[N+](=O)[O-])cc1	105%	13.2 days	2.1%	60 mg/kg	0%
Cc1ccc(S(=O)(=O)N/N=C/c2ccccc2)cc1	115%	14.4 days	15.1%	20 mg/kg	0%
O=S(=O)(Cc1ccccc1)N/N=C/c1cccc[n+]1[O-]	282%	35.2 days	-0.3%	40 mg/kg	40%
O=S(=O)(N/N=C/c1cccc[n+]1[O-])c1ccccc1	339%	42.4 days	-5.2%	40 mg/kg	40%
Cc1ccc(C(=O)N/N=C/c2ccccn2)cc1	94%	11.8 days	17.4%	60 mg/kg	0%
O=S(=O)(N/N=C/c1ccc2ccccc2[n+]1[O-])c1ccccc1	109%	13.6 days	2.6%	20 mg/kg	0%
O=S(=O)(Cc1ccccc1)N/N=C/c1ccncc1	169%	21.2 days	-3.3%	60 mg/kg	0%
